From ChEMBL document CHEMBL1132183 (J Med Chem, 1999)

Tests used:
[1] = target: T1, Alpha-1D adrenergic receptor (Rattus norvegicus) (UniProt P23944); assay: Eudisimic ratio(ER) is the antilog of the defference between the pKb and pD2 values against Alpha-1D adrenergic receptor subtype; type: functional
T1 sequence (whole entry): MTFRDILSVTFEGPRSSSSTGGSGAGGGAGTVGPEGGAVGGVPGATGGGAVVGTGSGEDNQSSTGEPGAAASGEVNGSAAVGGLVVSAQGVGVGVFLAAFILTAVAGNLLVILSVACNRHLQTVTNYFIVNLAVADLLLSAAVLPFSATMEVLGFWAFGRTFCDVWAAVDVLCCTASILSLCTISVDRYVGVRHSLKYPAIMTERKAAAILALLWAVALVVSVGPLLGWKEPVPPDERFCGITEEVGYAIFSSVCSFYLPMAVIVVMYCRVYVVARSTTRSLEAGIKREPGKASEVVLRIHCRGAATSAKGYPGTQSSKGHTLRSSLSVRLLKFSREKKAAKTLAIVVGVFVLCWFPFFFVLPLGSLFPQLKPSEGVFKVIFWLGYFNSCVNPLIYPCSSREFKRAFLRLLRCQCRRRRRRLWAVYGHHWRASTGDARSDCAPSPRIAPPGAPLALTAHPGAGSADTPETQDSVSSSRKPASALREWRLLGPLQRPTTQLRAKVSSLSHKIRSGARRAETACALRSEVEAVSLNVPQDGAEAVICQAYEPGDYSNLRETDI
Outline: (§1)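 Eudismic ratio is the antilog of the difference between the pKb (functional α1 tissue assays) or pD2 (5-HT1A [35S]GTPγS stimulation) of the eutomer and that of its distomer.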

[2] = target: Serotonin 2 (5-HT2) receptor (Rattus norvegicus, UniProt P30994+P08909+P14842); assay: Displacement of [3H]ketanserin from rat brain 5-hydroxytryptamine 2 receptor
Outline: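 Rat cerebral cortex membranes (male Sprague–Dawley) in Tris-HCl pH 7.4 with 10 μM pargiline and 0.1% ascorbic acid were incubated 20 min at 37 °C with 0.7–1.3 nM [3H]ketanserin (5-HT2A). Nonspecific binding was defined by 2 μM ketanserin. Bound label was counted after filtration, and Ki was derived by Cheng–Prusoff.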

[3] = target: T2, Alpha-1A adrenergic receptor (Rattus norvegicus) (UniProt P43140); assay: Eudisimic ratio(ER) is the antilog of the defference between the pKb and pD2 values against Alpha-1A adrenergic receptor subtype; outline: as §1
T2 sequence (whole entry): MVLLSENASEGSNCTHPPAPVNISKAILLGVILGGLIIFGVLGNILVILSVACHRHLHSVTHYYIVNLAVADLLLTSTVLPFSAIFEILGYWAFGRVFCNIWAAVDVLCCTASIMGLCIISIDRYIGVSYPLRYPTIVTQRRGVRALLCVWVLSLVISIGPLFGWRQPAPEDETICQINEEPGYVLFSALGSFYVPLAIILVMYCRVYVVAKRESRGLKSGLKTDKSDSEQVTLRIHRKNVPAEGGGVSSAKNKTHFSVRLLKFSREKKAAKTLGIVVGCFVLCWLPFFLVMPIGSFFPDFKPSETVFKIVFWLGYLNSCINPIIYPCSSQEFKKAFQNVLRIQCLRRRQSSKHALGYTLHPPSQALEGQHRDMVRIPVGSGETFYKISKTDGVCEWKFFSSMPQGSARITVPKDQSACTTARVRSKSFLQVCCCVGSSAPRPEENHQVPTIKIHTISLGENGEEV

[4] = target: T3, Alpha-1B adrenergic receptor (Rattus norvegicus) (UniProt P15823); assay: Eudisimic ratio(ER) is the antilog of the defference between the pKb and pD2 values against alpha-1B-adrenoceptor subtype; type: functional; outline: as §1
T3 sequence (whole entry): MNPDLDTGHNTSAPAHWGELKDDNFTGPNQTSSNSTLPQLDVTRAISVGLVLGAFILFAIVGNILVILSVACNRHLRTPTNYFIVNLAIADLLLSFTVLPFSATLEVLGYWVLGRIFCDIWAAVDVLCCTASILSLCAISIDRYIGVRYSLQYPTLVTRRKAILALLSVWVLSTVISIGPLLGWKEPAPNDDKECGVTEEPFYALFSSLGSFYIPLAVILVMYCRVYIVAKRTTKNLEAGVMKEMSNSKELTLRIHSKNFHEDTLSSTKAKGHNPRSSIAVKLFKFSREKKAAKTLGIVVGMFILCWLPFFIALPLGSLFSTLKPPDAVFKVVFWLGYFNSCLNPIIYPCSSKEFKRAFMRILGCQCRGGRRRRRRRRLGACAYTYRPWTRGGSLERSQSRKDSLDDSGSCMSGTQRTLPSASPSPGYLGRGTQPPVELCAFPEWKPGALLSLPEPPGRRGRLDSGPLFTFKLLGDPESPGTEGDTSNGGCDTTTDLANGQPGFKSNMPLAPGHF

[5] = target: T1, Alpha-1D adrenergic receptor (Rattus norvegicus); assay: Alpha-1D adrenergic receptor subtype blocking activity (antagonism) against (-)-noradrenaline-induced contraction of rat thoracic aorta.; type: functional, tissue-based
Outline: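 Helicoidal strips of rat thoracic aorta under 1 g tension, bath with 0.01 μM desipramine and 1 μM (±)-propranolol, equilibrated ≥1 h. Cumulative (–)-noradrenaline curves at 30-min intervals: first two discarded, third as control, fourth after 30-min antagonist exposure. pKb by Arunlakshana–Schild from EC50 dose ratios at 2–3 antagonist concentrations, each tested four times.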

[6] = target: T4, Alpha-1D adrenergic receptor (Homo sapiens, UniProt P25100); assay: Ability to displace [3H]prazosin from human cloned Alpha-1D adrenergic receptor
T4 sequence (P25100 whole entry): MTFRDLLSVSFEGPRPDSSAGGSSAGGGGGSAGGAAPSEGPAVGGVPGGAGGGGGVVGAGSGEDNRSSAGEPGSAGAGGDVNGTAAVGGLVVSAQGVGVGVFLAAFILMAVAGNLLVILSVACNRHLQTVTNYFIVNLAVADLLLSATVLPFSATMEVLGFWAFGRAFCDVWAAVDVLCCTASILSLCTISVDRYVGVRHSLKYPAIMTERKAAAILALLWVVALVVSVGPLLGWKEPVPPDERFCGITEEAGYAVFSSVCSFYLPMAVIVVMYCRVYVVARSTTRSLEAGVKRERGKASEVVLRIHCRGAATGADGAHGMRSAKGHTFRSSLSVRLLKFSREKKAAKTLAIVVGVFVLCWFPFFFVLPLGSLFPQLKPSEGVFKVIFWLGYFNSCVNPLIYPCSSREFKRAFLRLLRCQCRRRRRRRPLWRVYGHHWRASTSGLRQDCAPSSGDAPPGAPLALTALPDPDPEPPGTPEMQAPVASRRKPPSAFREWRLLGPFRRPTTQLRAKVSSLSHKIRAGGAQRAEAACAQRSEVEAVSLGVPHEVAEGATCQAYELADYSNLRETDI
Outline: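 Competition binding at cloned human α1 subtypes stably expressed in CHO cells: membranes (30 μg protein) incubated 30 min at 25 °C in 50 mM Tris-HCl pH 7.4 with 0.1–0.4 nM [3H]prazosin and competitor (1 pM–10 μM). Nonspecific binding with 10 μM phentolamine; filtration and scintillation counting. Ki by Cheng–Prusoff; 2–3 experiments in triplicate.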

[7] = target: T1, Alpha-1D adrenergic receptor (Rattus norvegicus); assay: Eudisimic ratio(ER) is the antilog of the defference between the pKb and pD2 values against alpha-1D-adrenoceptor subtype; type: functional; outline: as §1

O[C@H]1[C@@H](NC[C@H]2COc3ccccc3O2)CC[C@@H]1Oc1ccccc1
ER [1]: 7 | Log Ki [2]: < -6 | ER [3]: 3 | ER [4]: 11 | pKb [5]: 6.92

O[C@@H]1[C@H](NC[C@@H]2COc3ccccc3O2)CC[C@H]1Oc1ccccc1
pKb [5]: 7.78

O[C@H]1[C@@H](NC[C@@H]2COc3ccccc3O2)CC[C@@H]1Oc1ccccc1
pKb [5]: 6.65

O[C@@H]1[C@H](NC[C@H]2COc3ccccc3O2)CC[C@H]1Oc1ccccc1
Ki [6]: 7.94 nM | ER [7]: 33 | Log Ki [2]: < -6 | ER [4]: 49 | pKb [5]: 8.17
